Screening results: PubChem, several laboratories
APP 5'UTR act – APP 5'UTR luciferase reporter activation. SH-SY5Y APP 5'UTR luciferase reporter, luminescence; zero percent = DMSO vehicle wells. activation, % at 2 µM. actives 1% (n = 190,000);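 active means activation above a set limit, based on mean plus 3 SD of controls, cut at about 140% in these data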
NF-kB neuron act – compounds increasing NF-kB expression in human neuronal cells. NF-kB reporter expression; hits give high values. fold change at 12.5 µM. actives 1.6% (n = 190,000). AID 1239; in the data active means fold change above about 3.3
STAT1 act – STAT1 signaling activation. activation (% of control), % at 5.5 µM. NIH 3T3 STAT1-luciferase reporter, IFN-gamma, luminescence; 100% = IFN-gamma alone, no compound. actives 2.6% (n = 200,000);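 active means activation above the screen-wide mean activation plus 3 SD, cut at about 130% in these data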;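 further: raw ratio to IFN-gamma control signal so 100% means no change and 0% no light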
STAT1 blocker – inhibitors of IFN-gamma induced STAT1 signaling; NIH 3T3 STAT1-luciferase reporter, luminescence; inhibition, % at 5.5 µM; actives 0.35% (n = 200,000); AID 920;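 active means inhibition above a set limit, the mean inhibition across all tested compounds plus 3 SD, cut at about 34% in these data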;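 further: 0% = IFN-gamma with DMSO and 100% = IFN-gamma with 300 µM nifuroxazide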
STAT3 inh-1 – STAT3 signaling inhibition | inhibition, % at 5.5 µM | U3A cells, IL-6 STAT3-luciferase reporter, luminescence; host cell line lacks STAT1 | actives 0.89% (n = 190,000) | AID 862;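 active means inhibition above the mean inhibition across all screened compounds plus 3 SD, cut at about 44% in these data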;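 further: 0% = DMSO only wells and 100% = 100 µM nifuroxazide control wells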
STAT3 activator – activators of IL-6 induced STAT3 signaling; activation (% of control), % at 5.6 µM; actives 0.91% (n = 190,000); U3A cells, IL-6 STAT3-luciferase reporter, luminescence; 100% = signal with IL-6 EC80 alone;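 active means activation above the screen-wide mean of compound activation plus 3 SD, cut at about 130% in these data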;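 further: 0% = background luminescence of wells with medium and substrate only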
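system = STAT3-luciferase reporter U3A cells | reagent = IL-6 stimulus at 33 ng/mL final | timing = 1 h compound pre-exposure, 6 h IL-6 stimulation, 37 °C | measured by = luminescence | evaluation = % activation versus median of IL-6-stimulated wells | control set = IL-6-only wells as 100% reference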
STAT3 inh-2 – confirmation of STAT3 signaling inhibitors; shares compounds with STAT3 inh-1; actives 45% (n = 1,200); AID 1265; U3A cells, IL-6 STAT3 luciferase reporter, luminescence; cell line lacks STAT1; inhibition, % at 5.7 µM;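 active means inhibition above the hit cutoff computed for the primary STAT3 screen, cut at about 44% in these data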;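 further: 0% = IL-6 plus DMSO and 100% = IL-6 plus nifuroxazide control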
NFkB inh 2 – NF-kappaB inhibition in STAT3 inhibitor counter-screen. shares compounds with STAT3 inh-1. inhibition, % at 5.7 µM. HEK293T NF-kB luciferase reporter, TNF-alpha induced. actives 36% (n = 1,200). AID 1308;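 active means inhibition above the mean of solvent-only control wells plus 3 SD, cutoff set per campaign, cut at about 13% in these data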;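 further: 0% = TNF-alpha with DMSO and 100% = TNF-alpha with MG high control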
STAT1 inh STAT3c – inhibits STAT1, counter-screen to STAT3 inhibitors. inhibition, % at 5.7 µM. NIH 3T3 STAT1-luciferase reporter, IFN-gamma induced, luminescence. shares compounds with STAT3 inh-1. AID 1317. actives 27% (n = 1,200);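 active means inhibition above the mean plus 3 SD of solvent-only control wells, limit set per screening run, cut at about 16% in these data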;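 further: 0% = DMSO with IFN-gamma and 100% = nifuroxazide control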
Starred values were filed as active, the others as inactive. An excerpt weighted towards active compounds, which were near 4.9% of everything screened.

`CCn1c(/N=C/c2ccccc2NS(=O)(=O)c2ccc(C)cc2)nc2ccccc21` gave APP 5'UTR act -5.2, NF-kB neuron act 1.19, STAT1 act 91.3, STAT1 blocker 9.7, STAT3 inh-1 2.4 and STAT3 activator 100.5.
O=C(/C(=C(\[O-])c1ccccc1)[n+]1ccc2ccccc2c1)c1ccc([N+](=O)[O-])cc1 was read as APP 5'UTR act 7.7, NF-kB neuron act 1.17, STAT1 act 90.0, STAT1 blocker 11.4, STAT3 inh-1 -15.6 and STAT3 activator 115.6.
CCCN(CC1CC1)C(=O)CCc1nnc(C(OC)c2ccccc2)o1 (stereo not drawn) was read as APP 5'UTR act 3.1, NF-kB neuron act 1.54, STAT1 act 103.0, STAT1 blocker -5.0, STAT3 inh-1 -2.1 and STAT3 activator 105.7.
Screening Cc1ccc(C(=O)/C=C/Nc2ccccc2C(N)=O)cc1 returned APP 5'UTR act 174.2*, NF-kB neuron act 6.74*, STAT1 act 110.2, STAT1 blocker -11.1, STAT3 inh-1 76.1*, STAT3 activator 36.0, STAT3 inh-2 38.5, NFkB inh 2 8.5 and STAT1 inh STAT3c -63.2.
`O=C(OCC(=O)N1CCc2ccccc21)c1cncc(Br)c1` gave APP 5'UTR act -12.6, NF-kB neuron act 0.87, STAT1 act 108.6, STAT1 blocker -12.1, STAT3 inh-1 0.3 and STAT3 activator 101.1.
Screening CCc1cc2c(=O)n(CC(C)C)cnc2s1 returned APP 5'UTR act 31.6, NF-kB neuron act 1.52, STAT1 act 127.5, STAT1 blocker -31.1, STAT3 inh-1 -6.4 and STAT3 activator 110.0.
For O=C(COc1ccc2ccccc2c1Br)N1CCN(c2ccccn2)CC1 the results were APP 5'UTR act 6.3, NF-kB neuron act 1.02, STAT1 act 101.4, STAT1 blocker -1.5, STAT3 inh-1 1.7 and STAT3 activator 100.9.
COc1ccc(-c2nc3ccccc3s2)cc1O was read as APP 5'UTR act 224.7*, NF-kB neuron act 1.41, STAT1 act 90.7, STAT1 blocker 10.2, STAT3 inh-1 92.3*, STAT3 activator 24.8, STAT3 inh-2 53.4*, NFkB inh 2 1.0 and STAT1 inh STAT3c -15.9.
Cc1ccc(OCCN2CCN(C(=O)CCC(=O)Nc3nnc(C(C)C)s3)CC2)cc1 was read as APP 5'UTR act -16.1, NF-kB neuron act 1.7, STAT1 act 92.0, STAT1 blocker 8.9, STAT3 inh-1 49.5*, STAT3 activator 62.0, STAT3 inh-2 41.8, NFkB inh 2 7.3 and STAT1 inh STAT3c 3.4.
`CC(=O)Nc1ccc(-c2csc(Nc3ccc(Cl)cn3)n2)cc1` gave APP 5'UTR act 28.5, NF-kB neuron act 1.25, STAT1 act 117.9, STAT1 blocker -19.6, STAT3 inh-1 52.5*, STAT3 activator 59.7, STAT3 inh-2 46.1*, NFkB inh 2 5.0 and STAT1 inh STAT3c -17.5.
Screening COc1ccc(-c2noc(CCCC(=O)O)n2)cc1 returned APP 5'UTR act -56.1, NF-kB neuron act 0.59, STAT1 act 70.0, STAT1 blocker 33.1, STAT3 inh-1 56.9*, STAT3 activator 56.0, STAT3 inh-2 44.9*, NFkB inh 2 29.8* and STAT1 inh STAT3c 10.5.
Screening COc1ccc(C2(O)CCN(CC(=O)Nc3nc(-c4ccccc4)cs3)CC2)cc1 returned APP 5'UTR act -19.1, NF-kB neuron act 0.72, STAT1 act 106.5, STAT1 blocker -5.1, STAT3 inh-1 -1.4 and STAT3 activator 105.6.
Screening COc1ccc2cc(C(=O)NCc3ccco3)c(=Nc3ccc(C(=O)O)cc3)oc2c1 returned APP 5'UTR act 38.5, NF-kB neuron act 1.65, STAT1 act 90.8, STAT1 blocker 11.2, STAT3 inh-1 26.5 and STAT3 activator 81.5.
Nc1nnc(/C=C/c2ccccc2)s1 was read as APP 5'UTR act 45.0, NF-kB neuron act 1.19, STAT1 act 114.2, STAT1 blocker -17.4, STAT3 inh-1 13.9 and STAT3 activator 90.0.
Screening c1ccc2oc(-c3csc(N4CCOCC4)n3)cc2c1 returned APP 5'UTR act 137.7*, NF-kB neuron act 5.79*, STAT1 act 79.5, STAT1 blocker 20.4, STAT3 inh-1 57.7*, STAT3 activator 53.3, STAT3 inh-2 31.5, NFkB inh 2 -16.8 and STAT1 inh STAT3c -103.4.
For O=C(c1cc(COc2c(F)cccc2F)on1)N1CCC(c2ccncc2)CC1 the results were APP 5'UTR act -6.6, NF-kB neuron act 0.93, STAT1 act 76.5, STAT1 blocker 24.6, STAT3 inh-1 52.9*, STAT3 activator 57.0, STAT3 inh-2 59.0*, NFkB inh 2 18.3* and STAT1 inh STAT3c 19.5*.
Screening CCN(CC)c1ccc(/C=N/NC(=O)CCC(=O)NCc2ccccc2)c(O)c1 returned APP 5'UTR act -52.4, NF-kB neuron act 1.79, STAT1 act 103.7, STAT1 blocker -4.1, STAT3 inh-1 4.8 and STAT3 activator 96.7.
Cc1ccc(-n2nnnc2SCn2nnc3ccccc3c2=O)c(C)c1 was read as APP 5'UTR act 21.4, NF-kB neuron act 0.87, STAT1 act 80.8, STAT1 blocker 20.9, STAT3 inh-1 52.9*, STAT3 activator 58.3, STAT3 inh-2 52.6*, NFkB inh 2 4.8 and STAT1 inh STAT3c 15.1.
CC1CC(C)(C)Nc2ccc(OC(=O)c3ccco3)cc21 (stereo not drawn) was read as APP 5'UTR act -30.1, NF-kB neuron act 2.21, STAT1 act 82.0, STAT1 blocker 19.7, STAT3 inh-1 61.9*, STAT3 activator 52.7, STAT3 inh-2 31.1, NFkB inh 2 24.8* and STAT1 inh STAT3c 11.3.
For CC(C)(C)c1ccc(C(=O)N2CCCCCC2=O)cc1 the results were APP 5'UTR act -56.9, NF-kB neuron act 0.46, STAT1 act 82.5, STAT1 blocker 19.0, STAT3 inh-1 44.9*, STAT3 activator 63.8, STAT3 inh-2 63.8*, NFkB inh 2 34.6* and STAT1 inh STAT3c 30.1*.
